According to ChEMBL document CHEMBL1153110, “Optimization of (4,4-difluoro-1,2,3,4-tetrahydro-5H-1-benzazepine-5-ylidene)acetamide derivatives as arginine vasopressin V2 receptor agonists and discussion of their binding modes” (Bioorg Med Chem, 2009):

Tests used:
Vasopressin V2 receptor [1] = molecular target: T1, Vasopressin V2 receptor (Homo sapiens, UniProt P30518); test: Intrinsic activity at human vasopressin V2 receptor expressed in CHO cells assessed as cAMP accumulation by HTRF assay relative to AVP; assay type: functional, cell-based
T1 sequence (P30518 whole entry): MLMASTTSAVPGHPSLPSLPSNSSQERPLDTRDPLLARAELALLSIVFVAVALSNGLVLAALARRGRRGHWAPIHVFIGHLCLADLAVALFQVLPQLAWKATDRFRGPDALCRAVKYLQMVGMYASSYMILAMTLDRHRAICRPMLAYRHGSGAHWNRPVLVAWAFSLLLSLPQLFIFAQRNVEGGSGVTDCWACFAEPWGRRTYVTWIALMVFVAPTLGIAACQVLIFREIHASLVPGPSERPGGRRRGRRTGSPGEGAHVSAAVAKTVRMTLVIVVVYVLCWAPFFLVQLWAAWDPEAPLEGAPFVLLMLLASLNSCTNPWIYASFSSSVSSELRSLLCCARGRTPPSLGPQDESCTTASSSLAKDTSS
How it was run: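 Intrinsic activity was measured in the cAMP HTRF assay in human V2-CHO cells: 24 h serum-free, then 10 min at 37 °C with 1 mmol/L IBMX. It is the compound's maximal response as a percentage of the maximal AVP response (100%). Assays were run in triplicate.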

[2] = molecular target: Vasopressin V1a/V2 (Homo sapiens) (UniProt P30518+P37288); test: Selectivity ratio of Ki for human vasopressin V1A receptor to Ki for human vasopressin V2 receptors
Sequence of Vasopressin V1a/V2 (Homo sapiens) (P30518 whole entry, looked up): as the sequence (P30518 whole entry) above
Sequence of Vasopressin V1a/V2 (Homo sapiens) (P37288 whole entry, looked up): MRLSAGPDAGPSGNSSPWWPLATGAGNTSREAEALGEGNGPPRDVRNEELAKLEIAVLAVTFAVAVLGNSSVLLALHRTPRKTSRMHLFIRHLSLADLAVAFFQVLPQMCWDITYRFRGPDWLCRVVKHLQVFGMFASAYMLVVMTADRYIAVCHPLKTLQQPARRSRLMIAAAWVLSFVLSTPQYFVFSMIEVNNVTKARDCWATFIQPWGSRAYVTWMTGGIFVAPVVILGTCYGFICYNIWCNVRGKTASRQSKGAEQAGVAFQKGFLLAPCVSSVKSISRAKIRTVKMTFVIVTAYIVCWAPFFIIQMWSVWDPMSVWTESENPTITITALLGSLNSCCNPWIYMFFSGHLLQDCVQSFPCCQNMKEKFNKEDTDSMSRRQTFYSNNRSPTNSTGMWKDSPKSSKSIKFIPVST

Vasopressin V2 receptor [3] = molecular target: T1, Vasopressin V2 receptor; test: Agonist activity at human vasopressin V2 receptor expressed in CHO cells assessed as cAMP accumulation by HTRF assay; assay type: functional, cell-based
How it was run: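 CHO cells with human V2 receptor were grown to subconfluence and serum-starved for 24 h. They were then exposed to test compound for 10 min at 37 °C in α-MEM with 1 mmol/L IBMX and 0.1% BSA, and lysed in PBS with 0.2% Triton X-100. cAMP was read by HTRF. EC50 is the concentration giving 50% of the maximal AVP response. Triplicate.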

Vasopressin V2 receptor [4] = molecular target: T1, Vasopressin V2 receptor; test: Displacement of [3H]vasopressin from human vasopressin V2 receptor expressed in CHO cells by microplate scintillation counting; assay type: cell-based
How it was run: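 Membranes came from human V2-expressing CHO cells: hypotonic lysis, then centrifugation at 1000g and 35,000g at 4 °C. They were incubated with [3H]vasopressin at 0.91 nmol/L final in 50 mmol/L Tris-HCl pH 7.4, filtered on GF/B and washed with ice-cold Tris buffer. Retained radioactivity was scintillation counted. Assays were run in triplicate.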

Vasopressin V1a receptor = Vasopressin V1a receptor (Homo sapiens, UniProt P37288); test: Displacement of [3H]vasopressin from human vasopressin V1A receptor expressed in CHO cells by microplate scintillation counting; assay type: cell-based
Sequence of Vasopressin V1a receptor (P37288 whole entry): as the sequence (P37288 whole entry, looked up) above

Rattus norvegicus = test: Antidiuretic activity in water-loaded po dosed Wistar rat assessed as decrease in urinary excretion administered 15 mins prior to water loading measured up to 4 hrs; assay type: functional; conditions: Urine
How it was run: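 Male Wistar rats (200–300 g) were pre-screened for at least 70% excretion of an oral water load. They were deprived of feed and water and dosed orally without anesthesia. Distilled water (30 mL/kg po) was given 15 min later, and urine was collected in metabolic cages for 4 h (n = 3–6). Excretion was expressed as % of the loaded volume. ED50, the dose lowering excretion to 50%, came from linear regression.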

| SMILES | Intrinsic activity (Vasopressin V2 receptor [1]) [%] | Ratio Ki [2] | EC50 (Vasopressin V2 receptor [3]) [nM] | Ki (Vasopressin V2 receptor [4]) [nM] | Ki (Vasopressin V1a receptor) [nM] | ED50 (Rattus norvegicus) [mg/kg] |
| --- | --- | --- | --- | --- | --- | --- |
| Cc1ccn(-c2ccc(C(=O)N3CCC(F)(F)/C(=C\C(=O)NCCO)c4ccccc43)c(C(F)(F)F)c2)n1 | 115 | 2.2 | 2.4 | 78 | 170 | 0.2 |
| C[C@H]1CCN(c2ccc(C(=O)N3CCC(F)(F)/C(=C\C(=O)NCCO)c4ccccc43)c(C(F)(F)F)c2)C1 | 111 | 3.1 | 1 | 14 | 43 | 0.012 |
| Cc1ccn(-c2ccc(C(=O)N3CCC(F)(F)/C(=C\C(=O)NCCO)c4ccccc43)c(Cl)c2)n1 | 93.9 | 2.9 |  |  |  | 0.14 |

The next lines start with results.

| Intrinsic activity (Vasopressin V2 receptor [1]) [%] | Ratio Ki [2] | EC50 (Vasopressin V2 receptor [3]) [nM] | Ki (Vasopressin V2 receptor [4]) [nM] | Ki (Vasopressin V1a receptor) [nM] | SMILES | ED50 (Rattus norvegicus) [mg/kg] |
| --- | --- | --- | --- | --- | --- | --- |
| 109 | 1.2 | 0.98 | 14 | 17 | C[C@H]1CCN(c2ccc(C(=O)N3CCC(F)(F)/C(=C\C(=O)NCCO)c4ccccc43)c(Cl)c2)C1 |  |
| 118 | 1 | 0.99 | 13 | 13 | C[C@@H]1CCN(c2ccc(C(=O)N3CCC(F)(F)/C(=C\C(=O)NCCO)c4ccccc43)c(Cl)c2)C1 |  |
| 114 | 2.4 | 1 | 16 | 39 | C[C@@H]1CCN(c2ccc(C(=O)N3CCC(F)(F)/C(=C\C(=O)NCCO)c4ccccc43)c(C(F)(F)F)c2)C1 | 0.04 |
